Results from ChEMBL document CHEMBL1157304, “Sesquiterpene lactones from Inula britannica and their cytotoxic and apoptotic effects on human cancer cell lines” (J Nat Prod, 2006).

Assays:
AGS [1] = assay: Induction of apoptosis in human AGS cells at 5 uM after 24 hrs by FACS; assay type: functional
Summary of the method: (§1)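 2 × 10^5 cells plated in 60 mm dishes and incubated 24 h, then treated for 24 h with compound in DMSO. Cells harvested, washed in PBS and fixed overnight in ice-cold ethanol at −20 °C. Pellets held 30 min at 37 °C in 0.5% Triton X-100/PBS with 0.5 μg/mL RNase. Propidium iodide (50 μg/mL) added, 30 min on ice. Sub-G1 fraction read by FACScan flow cytometry. n=3, mean ± SE.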

COLO 205 [2] = assay: Induction of apoptosis in human COLO205 cells at 100 uM after 24 hrs by FACS; assay type: functional; summary of the method: as §1
HL-60 [3] = assay: Induction of apoptosis in human HL60 cells at 5 uM after 24 hrs by FACS; assay type: functional; summary of the method: as §1
HT-29 [4] = assay: Cytotoxicity against human HT29 cells after 24 hrs by trypan blue exclusion assay; assay type: functional, cell-based; conditions: HT-29, 24 h
Summary of the method: (§2)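 Cells grown at 37 °C, 5% CO2; RPMI for COLO 205, HT-29 and HL-60, DMEM/F12 for AGS, each with 10% heat-inactivated FBS, penicillin/streptomycin and 2 mM L-glutamine. Compounds in DMSO (vehicle control 0.01% DMSO) tested at 5–100 μM for 24 h. Cells diluted 1:1 with 0.5% trypan blue. Unstained cells counted by hemocytometer and expressed as % viable. Three samples per group, mean ± SE.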

COLO 205 [5] = assay: Induction of apoptosis in human COLO205 cells at 5 uM after 24 hrs by FACS; assay type: functional; summary of the method: as §1
HL-60 [6] = assay: Induction of apoptosis in human HL60 cells at 50 uM after 24 hrs by FACS; assay type: functional; summary of the method: as §1
HT-29 [7] = assay: Induction of apoptosis in human HT29 cells at 100 uM after 24 hrs by FACS; assay type: functional; summary of the method: as §1
AGS [8] = assay: Induction of apoptosis in human AGS cells at 100 uM after 24 hrs by FACS; assay type: functional; summary of the method: as §1
AGS [9] = assay: Induction of apoptosis in human AGS cells at 10 uM after 24 hrs by FACS; assay type: functional; summary of the method: as §1
HT-29 [10] = assay: Induction of apoptosis in human HT29 cells at 50 uM after 24 hrs by FACS; assay type: functional; summary of the method: as §1
COLO 205 [11] = assay: Cytotoxicity against human COLO205 cells after 24 hrs by trypan blue exclusion assay; assay type: functional, cell-based; conditions: COLO 205, 24 h; summary of the method: as §2
HL-60 [12] = assay: Induction of apoptosis in human HL60 cells at 10 uM after 24 hrs by FACS; assay type: functional; summary of the method: as §1
HL-60 [13] = assay: Induction of apoptosis in human HL60 cells at 25 uM after 24 hrs by FACS; assay type: functional; summary of the method: as §1
COLO 205 [14] = assay: Induction of apoptosis in human COLO205 cells at 10 uM after 24 hrs by FACS; assay type: functional; summary of the method: as §1
AGS [15] = assay: Induction of apoptosis in human AGS cells at 25 uM after 24 hrs by FACS; assay type: functional; summary of the method: as §1
AGS [16] = assay: Cytotoxicity against human AGS cells after 24 hrs by trypan blue exclusion assay; assay type: functional, cell-based; summary of the method: as §2
AGS [17] = assay: Induction of apoptosis in human AGS cells at 50 uM after 24 hrs by FACS; assay type: functional; summary of the method: as §1
HT-29 [18] = assay: Induction of apoptosis in human HT29 cells at 10 uM after 24 hrs by FACS; assay type: functional; summary of the method: as §1
HL-60 [19] = assay: Cytotoxicity against human HL60 cells after 24 hrs by trypan blue exclusion assay; assay type: functional, cell-based; conditions: HL-60, 24 h; summary of the method: as §2
HL-60 [20] = assay: Induction of apoptosis in human HL60 cells at 100 uM after 24 hrs by FACS; assay type: functional; summary of the method: as §1
COLO 205 [21] = assay: Induction of apoptosis in human COLO205 cells at 25 uM after 24 hrs by FACS; assay type: functional; summary of the method: as §1
COLO 205 [22] = assay: Induction of apoptosis in human COLO205 cells at 50 uM after 24 hrs by FACS; assay type: functional; summary of the method: as §1
HT-29 [23] = assay: Induction of apoptosis in human HT29 cells at 25 uM after 24 hrs by FACS; assay type: functional; summary of the method: as §1
HT-29 [24] = assay: Induction of apoptosis in human HT29 cells at 5 uM after 24 hrs by FACS; assay type: functional; summary of the method: as §1

| SMILES | Activity (AGS [1]) [%] | Activity (COLO 205 [2]) [%] | Activity (HL-60 [3]) [%] | IC50 (HT-29 [4]) [µM] | Activity (COLO 205 [5]) [%] | Activity (HL-60 [6]) [%] | Activity (HT-29 [7]) [%] | Activity (AGS [8]) [%] | Activity (AGS [9]) [%] | Activity (HT-29 [10]) [%] | IC50 (COLO 205 [11]) [µM] | Activity (HL-60 [12]) [%] | Activity (HL-60 [13]) [%] | Activity (COLO 205 [14]) [%] | Activity (AGS [15]) [%] | IC50 (AGS [16]) [µM] | Activity (AGS [17]) [%] | Activity (HT-29 [18]) [%] | IC50 (HL-60 [19]) [µM] | Activity (HL-60 [20]) [%] | further results |
| --- | --- | --- | --- | --- | --- | --- | --- | --- | --- | --- | --- | --- | --- | --- | --- | --- | --- | --- | --- | --- | --- |
| C=C1C(=O)O[C@@H]2CC(C)=C([C@@H](C)CCCOC(C)=O)[C@H](O)[C@H]12 | 15.37 | 35.79 | 4.05 | 96 | 13.44 | 5.69 | 14.87 | 18.85 | 17.28 | 9.26 | > 100 | 7.26 | 4.37 | 11.32 | 14.666 | > 100 | 14.84 | 6.81 | > 100 | 22.19 | Activity (COLO 205 [21]): 16.48%; Activity (COLO 205 [22]): 16.59%; Activity (HT-29 [23]): 11.68%; Activity (HT-29 [24]): 5.36% |
| C=C1C(=O)O[C@@H]2CC(C)=C([C@@H](C)CCCO)[C@H](OC(=O)C(C)CC)[C@H]12 (stereo partly drawn) | 10.89 | 36.24 | 6.41 | 48.1 | 5.33 | 28.6 | 6.4 | 27.1 | 11.38 | 5.16 | 58.7 | 5.36 | 10.53 | 5.86 | 17.76 | 31.3 | 28.48 | 3.68 | 47.1 | 27.05 | Activity (COLO 205 [21]): 15.2%; Activity (COLO 205 [22]): 27.21%; Activity (HT-29 [23]): 3.93%; Activity (HT-29 [24]): 4.24% |
| C=C1C(=O)O[C@@H]2CC(C)=C([C@@H](C)CCCOC(C)=O)[C@H](OC(C)=O)[C@H]12 | 7.49 | 17.82 | 6.14 | 76.6 | 6.94 | 27.02 | 20.88 | 8.12 | 5.79 | 13.08 | 56.7 | 8.67 | 21.13 | 8.69 | 11.29 | 66.4 | 10.79 | 11.15 | 35.3 | 22.24 | Activity (COLO 205 [21]): 26.95%; Activity (COLO 205 [22]): 15.44%; Activity (HT-29 [23]): 11.5%; Activity (HT-29 [24]): 11.19% |
| C=C1C(=O)O[C@H]2/C=C(\C)CC/C=C(\C)C[C@H](OC(C)=O)[C@@H]12 [ACETYL NEOBRITANNILACTONE B] | 6.16 | 98.66 | 22.93 | 57 | 15.47 | 97.74 | 82.47 | 43.11 | 7.87 | 81.43 | 14.7 | 39.71 | 95.17 | 34.72 | 9.89 | 5.4 | 13.64 | 47.56 | 16.2 | 98.05 | Activity (COLO 205 [21]): 76.87%; Activity (COLO 205 [22]): 96.92%; Activity (HT-29 [23]): 69.7%; Activity (HT-29 [24]): 20.38% |
| C=C1C(=O)O[C@@H]2CC(C)=C([C@@H](C)CCCO)[C@H](O)[C@H]12 [BRITANNILACTONE] | 7.93 | 28.31 | 7.22 | > 100 | 11.9 | 8.01 | 7.55 | 10.37 | 10.37 | 6.59 | > 100 | 5.64 | 5.24 | 12.28 | 10.16 | > 100 | 8.97 | 6.16 | > 100 | 12.83 | Activity (COLO 205 [21]): 12.79%; Activity (COLO 205 [22]): 15.54%; Activity (HT-29 [23]): 6.49%; Activity (HT-29 [24]): 5.75% |
| CC(=O)OCCC[C@H](C)C1=C[C@@H]2[C@H](C)C(=O)O[C@@H]2C[C@@]1(C)O [NEOBRITANNILACTONE A] | 9.23 | 25.5 | 6.68 | > 100 | 4.08 | 6.63 | 7.73 | 9.81 | 9.83 | 4.09 | 97.9 | 6.31 | 6.19 | 6.51 | 10.57 | > 100 | 9.41 | 4.24 | 85.8 | 16.31 | Activity (COLO 205 [21]): 4.28%; Activity (COLO 205 [22]): 5.44%; Activity (HT-29 [23]): 5.17%; Activity (HT-29 [24]): 3.94% |
| C=C1C(=O)O[C@H]2/C=C(\C)CC/C=C(\C)C[C@H](O)[C@@H]12 [NEOBRITANNILACTONE B] | 9.55 | 96.81 | 9.82 | 56.1 | 10.73 | 96.94 | 87.02 | 19.22 | 8.66 | 82.27 | 14.3 | 21.93 | 77.57 | 14.12 | 11.78 | 21.4 | 15.95 | 24.46 | 27.4 | 98.29 | Activity (COLO 205 [21]): 41.62%; Activity (COLO 205 [22]): 89.11%; Activity (HT-29 [23]): 66.54%; Activity (HT-29 [24]): 13.58% |
